Source: ChEMBL document CHEMBL5512639, “Insights from structure-activity relationships and the binding mode of peptidic α-ketoamide inhibitors of the malaria drug target subtilisin-like SUB1” (Eur J Med Chem, 2024)
pIC50: −log10 of the molar value. Active and inactive are the calls of the source. The calls are words filed in the database; no cut-off is given here. Numbered stars: 1 amine (or outer) side, 2 acyl side, 3 side chain; on linkers, the order of the positions; unused ones are H or OH. Square brackets hold non-standard residues; d marks the D form. Peptide text beside a SMILES is read from it. * marks the point of attachment. Ala(1H-tetrazol-5-yl) = N[C@@H](Cc1nnn[nH]1)C(=O)O; Abu(4,4,4-F3) = N[C@@H](CC(F)(F)F)C(=O)O; Gly(cPent) = N[C@H](C(=O)O)C1CCCC1; X1 = C[C@H](N[*:1])C(=O)C(=O)[*:2]; Nva(3-Et) = CCC(CC)[C@H](N)C(=O)O; Pyrazinecarbonyl = O=C(c1cnccn1)*; tBuAla = CC(C)(C)C[C@H](N)C(=O)O; NMeL = CN[C@@H](CC(C)C)C(=O)O; αMeL = CC(C)C[C@](C)(N)C(=O)O; Phg = N[C@H](C(=O)O)c1ccccc1; Tle = CC(C)(C)[C@H](N)C(=O)O; hSer = N[C@@H](CCO)C(=O)O; Dab = NCC[C@H](N)C(=O)O; Abu = CC[C@H](N)C(=O)O; Dap = NC[C@H](N)C(=O)O; Aib = CC(C)(N)C(=O)O; Dha = C=C(N)C(=O)O; Sar = CNCC(=O)O; OAll = C=CCO*

How the values were obtained:
Plasmodium falciparum = test: Antiparasitic activity against Plasmodium falciparum infected in human Erythrocyte assessed as inhibition of merozoite egress from human Erythrocyte at 100 uM measured for 8 hrs by flow cytometry analysis relative to control; assay type: functional
In short: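 P. falciparum cultured in human RBCs, RPMI 1640 with 25 mM HEPES, 2.5% Albumax II, 100 μM hypoxanthine, 37 °C, 5% O2/5% CO2. Sorbitol-synchronized, plasmion-enriched late schizonts at 2% hematocrit, 1% parasitemia exposed to compound for 8 h. Fixed in glutaraldehyde, permeabilized, RNase-treated, stained with YOYO-1. Ring parasitemia by flow cytometry (100,000 events) vs DMSO. Triplicate; IC50 from 16 concentrations, 180 to 0.8 μM.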

[1] = Inhibition of full length recombinant Plasmodium vivax SUB1 expressed in Drosophila S2 cells using Dabsyl-KLVGADDV-SLA-EDANS as substrate measured every 2 mins for 1 hr by FRET assay
[2] = target: T1, Subtilisin-like protease 1 (Plasmodium falciparum, UniProt O61142); test: Inhibition of full length recombinant Plasmodium falciparum SUB1 using Dabsyl-KLVSADNIDIS-EDANS as substrate measured every 2 mins for 1 hr by FRET assay
T1 sequence (O61142 whole entry): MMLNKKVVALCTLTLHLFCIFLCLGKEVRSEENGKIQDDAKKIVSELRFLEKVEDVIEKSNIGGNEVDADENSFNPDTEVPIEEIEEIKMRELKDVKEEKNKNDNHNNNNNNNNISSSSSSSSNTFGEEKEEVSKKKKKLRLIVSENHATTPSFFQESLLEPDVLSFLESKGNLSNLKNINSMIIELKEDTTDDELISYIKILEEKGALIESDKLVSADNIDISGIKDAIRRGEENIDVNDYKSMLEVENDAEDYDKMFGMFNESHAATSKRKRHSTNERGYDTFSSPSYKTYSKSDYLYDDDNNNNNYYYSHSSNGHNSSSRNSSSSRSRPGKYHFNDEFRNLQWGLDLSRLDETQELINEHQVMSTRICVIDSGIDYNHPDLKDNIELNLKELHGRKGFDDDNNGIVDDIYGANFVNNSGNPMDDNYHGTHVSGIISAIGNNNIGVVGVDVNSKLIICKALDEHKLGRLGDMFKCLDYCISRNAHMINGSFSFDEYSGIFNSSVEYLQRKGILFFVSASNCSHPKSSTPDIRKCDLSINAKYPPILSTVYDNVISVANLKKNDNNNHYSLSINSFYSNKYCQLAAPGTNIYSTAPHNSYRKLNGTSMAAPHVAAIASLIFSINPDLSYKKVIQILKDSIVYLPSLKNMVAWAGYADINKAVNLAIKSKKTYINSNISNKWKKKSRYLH

Row | Compound | inhibition (Plasmodium falciparum) | pIC50 [1] | inhibition at 100 µM (Plasmodium falciparum) | pIC50 [2]
1 | C=CCOC(=O)CC[C@H](NC(=O)[C@H](CC(=O)O)NC(=O)C(=O)[C@H](CNC(C)=O)NC(=O)[C@H](C)NC(=O)[C@@H](NC(=O)[C@@H](NC(C)=O)C1CCCC1)[C@@H](C)O)C(N)=O | inactive | 5.62 | – | –
2 | C=CCOC(=O)CC[C@H](NC(=O)[C@H](CC(=O)O)NC(=O)C(=O)[C@H](CNC(C)=O)NC(=O)[C@H](C)NC(=O)[C@@H](NC(=O)[C@@H](NC(C)=O)[C@@H](C)CC)[C@@H](C)O)C(N)=O | – | 4.64 | – | –
3 | C=CCOC(=O)CC[C@H](NC(=O)[C@H](CC(=O)O)NC(=O)C(=O)[C@H](C)NC(=O)[C@@H](C)NC(=O)[C@@H](NC(=O)[C@@H](NC(C)=O)C1CCCC1)[C@@H](C)O)C(N)=O | inactive | – | – | –
4 | C=CCOC(=O)CC[C@H](NC(=O)[C@H](CC(=O)O)NC(=O)C(=O)[C@H](C)NC(=O)[C@H](C)NC(=O)[C@H](CCCCN)NC(=O)[C@@H](NC(C)=O)[C@@H](C)CC)C(N)=O (Ac-IKA[X1]DE(OAll)-NH2) | – | 6.85 | 9% | –
5 | CC[C@H](C)[C@H](NC(C)=O)C(=O)N[C@H](C(=O)N[C@@H](C)C(=O)N[C@@H](C)C(=O)C(=O)N[C@@H](CC(=O)O)C(N)=O)[C@@H](C)O (Ac-ITA[X1]D-NH2) | – | 6.77 | 3% | –
6 | C=CCOC(=O)CC[C@H](NC(=O)[C@H](CCC(=O)O)NC(=O)C(=O)[C@H](C)NC(=O)[C@H](C)NC(=O)[C@@H](NC(=O)[C@@H](NC(C)=O)[C@@H](C)CC)[C@@H](C)O)C(N)=O (Ac-ITA[X1]EE(OAll)-NH2) | – | 5.54 | – | –
7 | C=CCOC(=O)CC[C@H](NC(=O)[C@H](CC(N)=O)NC(=O)C(=O)[C@H](C)NC(=O)[C@H](C)NC(=O)[C@@H](NC(=O)[C@@H](NC(C)=O)[C@@H](C)CC)[C@@H](C)O)C(N)=O (Ac-ITA[X1]NE(OAll)-NH2) | – | 5.28 | 31% | –
8 | C=CCOC(=O)CC[C@H](NC(=O)[C@H](CO)NC(=O)C(=O)[C@H](C)NC(=O)[C@H](C)NC(=O)[C@@H](NC(=O)[C@@H](NC(C)=O)[C@@H](C)CC)[C@@H](C)O)C(N)=O (Ac-ITA[X1]SE(OAll)-NH2) | – | 4.38 | – | –
9 | CC[C@H](C)[C@H](NC(C)=O)C(=O)N[C@H](C(=O)N[C@@H](C)C(=O)N[C@@H](C)C(=O)C(=O)N[C@@H](Cc1nnn[nH]1)C(N)=O)[C@@H](C)O (Ac-ITA[X1][Ala(1H-tetrazol-5-yl)]-NH2) | inactive | 5.75 | – | –
10 | C=CCOC(=O)CC[C@H](NC(=O)[C@H](Cc1nnn[nH]1)NC(=O)C(=O)[C@H](C)NC(=O)[C@H](C)NC(=O)[C@@H](NC(=O)[C@@H](NC(C)=O)[C@@H](C)CC)[C@@H](C)O)C(N)=O (Ac-ITA[X1][Ala(1H-tetrazol-5-yl)]E(OAll)-NH2) | – | 5.91 | 2% | 4.61
11 | C=CCOC(=O)CC[C@H](NC(=O)[C@H](CCO)NC(=O)C(=O)[C@H](C)NC(=O)[C@H](C)NC(=O)[C@@H](NC(=O)[C@@H](NC(C)=O)[C@@H](C)CC)[C@@H](C)O)C(N)=O (Ac-ITA[X1][hSer]E(OAll)-NH2) | – | 4.41 | – | –
12 | C=CCOC(=O)CC[C@H](NC(=O)[C@H](CC(=O)O)NC(=O)C(=O)[C@H](C)NC(=O)CNC(=O)[C@@H](NC(=O)[C@@H](NC(C)=O)[C@@H](C)CC)[C@@H](C)O)C(N)=O (Ac-ITG[X1]DE(OAll)-NH2) | – | 5.89 | – | –
13 | C=CCOC(=O)CC[C@H](NC(=O)[C@H](CC(=O)O)NC(=O)C(=O)[C@H](C)NC(=O)[C@H](CC(F)(F)F)NC(=O)[C@@H](NC(=O)[C@@H](NC(C)=O)[C@@H](C)CC)[C@@H](C)O)C(N)=O (Ac-IT[Abu(4,4,4-F3)][X1]DE(OAll)-NH2) | – | 5.44 | – | –
14 | C=CCOC(=O)CC[C@H](NC(=O)[C@H](CC(=O)O)NC(=O)C(=O)[C@H](C)NC(=O)[C@H](CC)NC(=O)[C@@H](NC(=O)[C@@H](NC(C)=O)[C@@H](C)CC)[C@@H](C)O)C(N)=O (Ac-IT[Abu][X1]DE(OAll)-NH2) | – | 6.46 | – | –
15 | C=CCOC(=O)CC[C@H](NC(=O)[C@H](CC(=O)O)NC(=O)C(=O)[C@H](C)NC(=O)[C@H](CN)NC(=O)[C@@H](NC(=O)[C@@H](NC(C)=O)[C@@H](C)CC)[C@@H](C)O)C(N)=O (Ac-IT[Dap][X1]DE(OAll)-NH2) | – | 4.88 | – | –
16 | C=CCOC(=O)CC[C@H](NC(=O)[C@H](CC(=O)O)NC(=O)C(=O)[C@H](C)NC(=O)C(=C)NC(=O)[C@@H](NC(=O)[C@@H](NC(C)=O)[C@@H](C)CC)[C@@H](C)O)C(N)=O (Ac-IT[Dha][X1]DE(OAll)-NH2) | inactive | 6.48 | – | –
17 | C=CCOC(=O)CC[C@H](NC(=O)[C@H](CC(=O)O)NC(=O)C(=O)[C@H](C)NC(=O)[C@H](C)NC(=O)[C@H](Cc1c[nH]c2ccccc12)NC(=O)[C@@H](NC(C)=O)[C@@H](C)CC)C(N)=O (Ac-IWA[X1]DE(OAll)-NH2) | – | 6.62 | 5% | –
18 | C=CCOC(=O)CC[C@H](NC(=O)[C@H](CC(=O)O)NC(=O)C(=O)[C@H](C)NC(=O)[C@H](C)NC(=O)[C@H](CCNC(=O)c1cnccn1)NC(=O)[C@@H](NC(C)=O)[C@@H](C)CC)C(N)=O (Ac-I[Dab](Pyrazinecarbonyl)A[X1]DE(OAll)-NH2) | – | 6.41 | 10% | –
19 | C=CCOC(=O)CC[C@H](NC(=O)[C@H](CC(=O)O)NC(=O)C(=O)[C@H](C)NC(=O)[C@H](C)NC(=O)[C@H](C)NC(=O)[C@@H](NC(C)=O)C1CCCC1)C(N)=O (Ac-[Gly(cPent)]AA[X1]DE(OAll)-NH2) | inactive | 4.23 | – | –
20 | CC(=O)N[C@H](C(=O)N[C@H](C(=O)N[C@@H](C)C(=O)N[C@@H](C)C(=O)C(=O)N[C@@H](CC(=O)O)C(=O)N[C@@H](CCC(=O)O)C(N)=O)[C@@H](C)O)C1CCCC1 (Ac-[Gly(cPent)]TA[X1]DE-NH2) | inactive | 7.52 | – | 7.06
21 | C=CCOC(=O)CC[C@H](NC(=O)[C@H](CC(=O)O)NC(=O)C(=O)[C@H](C)NC(=O)[C@H](CO)NC(=O)[C@@H](NC(=O)[C@@H](NC(C)=O)C1CCCC1)[C@@H](C)O)C(N)=O (Ac-[Gly(cPent)]TS[X1]DE(OAll)-NH2) | inactive | 6.30 | – | –
22 | C=CCOC(=O)CC[C@H](NC(=O)[C@H](CC(=O)O)NC(=O)C(=O)[C@H](C)NC(=O)C(C)(C)NC(=O)[C@@H](NC(=O)[C@@H](NC(C)=O)C1CCCC1)[C@@H](C)O)C(N)=O (Ac-[Gly(cPent)]T[Aib][X1]DE(OAll)-NH2) | inactive | < 4.00 | – | –
23 | C=CCOC(=O)CC[C@H](NC(=O)[C@H](CC(=O)O)NC(=O)C(=O)[C@H](C)NC(=O)CN(C)C(=O)[C@@H](NC(=O)[C@@H](NC(C)=O)C1CCCC1)[C@@H](C)O)C(N)=O (Ac-[Gly(cPent)]T[Sar][X1]DE(OAll)-NH2) | – | 5.33 | – | –
24 | C=CCOC(=O)CC[C@H](NC(=O)[C@H](CC(=O)O)NC(=O)C(=O)[C@H](C)NC(=O)[C@H](C)NC(=O)[C@H](CC(C)C)N(C)C(=O)[C@@H](NC(C)=O)C1CCCC1)C(N)=O (Ac-[Gly(cPent)][NMeL]A[X1]DE(OAll)-NH2) | – | 4.88 | – | –
25 | C=CCOC(=O)CC[C@H](NC(=O)[C@H](CC(=O)O)NC(=O)C(=O)[C@H](C)NC(=O)[C@H](C)NC(=O)[C@](C)(CC(C)C)NC(=O)[C@@H](NC(C)=O)C1CCCC1)C(N)=O (Ac-[Gly(cPent)][αMeL]A[X1]DE(OAll)-NH2) | inactive | 5.25 | – | –
26 | C=CCOC(=O)CC[C@H](NC(=O)[C@H](CC(=O)O)NC(=O)C(=O)[C@H](C)NC(=O)[C@H](C)NC(=O)[C@@H](NC(=O)[C@@H](NC(C)=O)C(CC)CC)[C@@H](C)O)C(N)=O (Ac-[Nva(3-Et)]TA[X1]DE(OAll)-NH2) | – | 6.34 | 8% | –
27 | C=CCOC(=O)CC[C@H](NC(=O)[C@H](CC(=O)O)NC(=O)C(=O)[C@H](C)NC(=O)[C@H](C)NC(=O)[C@@H](NC(=O)[C@@H](NC(C)=O)c1ccccc1)[C@@H](C)O)C(N)=O (Ac-[Phg]TA[X1]DE(OAll)-NH2) | – | 6.66 | 9% | –
28 | C=CCOC(=O)CC[C@H](NC(=O)[C@H](CC(=O)O)NC(=O)C(=O)[C@H](C)NC(=O)[C@H](C)NC(=O)[C@@H](NC(=O)[C@@H](NC(C)=O)C(C)(C)C)[C@@H](C)O)C(N)=O (Ac-[Tle]TA[X1]DE(OAll)-NH2) | – | 6.68 | 4% | –
29 | C=CCOC(=O)CC[C@H](NC(=O)[C@H](CC(=O)O)NC(=O)C(=O)[C@H](C)NC(=O)[C@H](C)NC(=O)[C@@H](NC(=O)[C@H](CC(C)(C)C)NC(C)=O)[C@@H](C)O)C(N)=O (Ac-[tBuAla]TA[X1]DE(OAll)-NH2) | inactive | 6.41 | – | –
